Test results reported in ChEMBL document CHEMBL2440012, “Design, synthesis and anticonvulsant properties of new N-Mannich bases derived from 3-phenylpyrrolidine-2,5-diones” (Bioorg Med Chem, 2013).
The source made the active and inactive calls. No cut-off for these calls is given here.

How the values were obtained:
Mus musculus [1] = test: Anticonvulsant activity in albino CF1 mouse assessed as assessed as protection against 6 Hz psychomotor seizure at 50 mg/kg, ip after 1 hr by minimal clonic seizure test; assay type: functional; details: route intraperitoneal
How it was run: (§1)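 Male CF-1 mice, groups of four, dosed ip in 0.5% methylcellulose/water suspension, then challenged by 6-Hz corneal stimulation at 32 mA (0.2 ms pulses, 3 s, constant current) at 0.25, 0.5, 1, 2 or 4 h; count of mice out of four protected from stunned posture/clonic seizure.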

Mus musculus [2] = test: Neurotoxicity in ip dosed albino CF1 mouse assessed as minimum motor impairment in half or more animals measured after 4 hrs by rotorod test; assay type: toxicity, organism-based; details: in vivo
How it was run: (§2)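 Male CF-1 mice given ip suspension in 0.5% methylcellulose/water at 30, 100 and 300 mg/kg; MES, scPTZ (pentylenetetrazole 85 mg/kg sc, CD97 dose for clonic seizures ≥5 s) and rotarod (inability to hold balance 1 min in each of three trials) assessed at 0.5 and 4 h; value is minimum dose active in half or more animals.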

Mus musculus [3] = test: Anticonvulsant activity in albino CF1 mouse assessed as assessed as protection against 6 Hz psychomotor seizure at 50 mg/kg, ip after 2 hrs by minimal clonic seizure test; assay type: functional; details: route intraperitoneal; how it was run: as §1
Rattus norvegicus [4] = test: Anticonvulsant activity in albino Sprague-Dawley rat assessed as protection against maximal electroshock-induced seizures at 30 mg/kg, po measured after 4 hrs; assay type: functional
How it was run: (§3)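 Male Sprague-Dawley rats, four per group, dosed p.o. at 30 mg/kg in 0.5% methylcellulose/water suspension; MES test at 0.25, 0.5, 1, 2 and 4 h, motor impairment examined in parallel; number of rats out of four protected.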

Mus musculus [5] = test: Anticonvulsant activity in albino CF1 mouse assessed as assessed as protection against 6 Hz psychomotor seizure at 100 mg/kg, ip after 1 hr by minimal clonic seizure test; assay type: functional; details: route intraperitoneal; how it was run: as §1
Rattus norvegicus [6] = test: Anticonvulsant activity in albino rat assessed as protection against pilocarpine-induced status epilepticus at 100 mg/kg, ip measured 0.5 hrs post first stage 3 seizure; assay type: functional, organism-based; set-up: dose 100 mg/kg
How it was run: (§4)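 Male Sprague-Dawley rats (150–180 g) dosed ip, followed by challenge dose of pilocarpine; compound given relative to first stage III seizure (time zero or 0.5 h); outcome scored as protection or no protection, plus body-weight change 24 h after first stage III seizure.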

Mus musculus [7] = test: Neurotoxicity in ip dosed albino CF1 mouse assessed as time to peak effect by rotorod test; assay type: toxicity, organism-based; details: in vivo
Rattus norvegicus [8] = test: Anticonvulsant activity in albino Sprague-Dawley rat assessed as protection against maximal electroshock-induced seizures at 30 mg/kg, po measured after 0.25 hr; assay type: functional; how it was run: as §3
Rattus norvegicus [9] = test: Anticonvulsant activity in albino Sprague-Dawley rat assessed as protection against maximal electroshock-induced seizures at 30 mg/kg, po measured after 1 hr; assay type: functional; how it was run: as §3
Mus musculus [10] = test: Anticonvulsant activity in albino CF1 mouse assessed as assessed as protection against 6 Hz psychomotor seizure at 50 mg/kg, ip after 4 hrs by minimal clonic seizure test; assay type: functional; details: route intraperitoneal; how it was run: as §1
Mus musculus [11] = test: Anticonvulsant activity in albino CF1 mouse assessed as assessed as protection against 6 Hz psychomotor seizure at 100 mg/kg, ip after 2 hrs by minimal clonic seizure test; assay type: functional; details: route intraperitoneal; how it was run: as §1
Mus musculus [12] = test: Anticonvulsant activity in albino CF1 mouse assessed as assessed as protection against 6 Hz psychomotor seizure at 50 mg/kg, ip after 0.25 hr by minimal clonic seizure test; assay type: functional; details: route intraperitoneal; how it was run: as §1
Rattus norvegicus [13] = test: Anticonvulsant activity in albino Sprague-Dawley rat assessed as protection against maximal electroshock-induced seizures at 30 mg/kg, po measured after 2 hrs; assay type: functional; how it was run: as §3
Mus musculus [14] = test: Anticonvulsant activity against 6 Hz psychomotor seizure in ip dosed albino CF1 mouse assessed as time to peak effect by minimal clonic seizure test; assay type: functional
Mus musculus [15] = test: Anticonvulsant activity in albino CF1 mouse assessed as assessed as protection against 6 Hz psychomotor seizure at 100 mg/kg, ip after 4 hrs by minimal clonic seizure test; assay type: functional; details: route intraperitoneal; how it was run: as §1
Mus musculus [16] = test: Anticonvulsant activity against 6 Hz psychomotor seizure in ip dosed albino CF1 mouse by minimal clonic seizure test; assay type: functional
Mus musculus [17] = test: Anticonvulsant activity in ip dosed albino CF1 mouse assessed as protection against subcutaneous pentylenetetrazole-induced convulsion in half or more animals measured after 0.5 hr; assay type: functional; details: albino CF1, 0.5 h, read-out: MED; how it was run: as §2
Mus musculus [18] = test: Anticonvulsant activity in ip dosed albino CF1 mouse assessed as protection against subcutaneous pentylenetetrazole-induced convulsion in half or more animals measured after 4 hrs; assay type: functional; details: albino CF1, 4 h, read-out: MED; how it was run: as §2
Mus musculus [19] = test: Anticonvulsant activity in albino CF1 mouse assessed as assessed as protection against 6 Hz psychomotor seizure at 100 mg/kg, ip after 0.25 hr by minimal clonic seizure test; assay type: functional; details: route intraperitoneal; how it was run: as §1
Rattus norvegicus [20] = test: Anticonvulsant activity in albino Sprague-Dawley rat assessed as protection against maximal electroshock-induced seizures at 30 mg/kg, po measured after 0.5 hr; assay type: functional; how it was run: as §3
Mus musculus [21] = test: Anticonvulsant activity against […] psychomotor seizure in ip dosed albino CF1 mouse by minimal clonic seizure test; assay type: functional
Mus musculus [22] = test: Anticonvulsant activity in albino CF1 mouse assessed as assessed as protection against 6 Hz psychomotor seizure at 100 mg/kg, ip after 0.5 hr by minimal clonic seizure test; assay type: functional; details: route intraperitoneal; how it was run: as §1
Mus musculus [23] = test: Anticonvulsant activity in ip dosed albino CF1 mouse assessed as protection against maximal electroshock-induced seizures in half or more animals measured after 4 hrs; assay type: functional; details: read-out: MED; how it was run: as §2
Mus musculus [24] = test: Anticonvulsant activity in albino CF1 mouse assessed as assessed as protection against 6 Hz psychomotor seizure at 50 mg/kg, ip after 0.5 hr by minimal clonic seizure test; assay type: functional; details: route intraperitoneal; how it was run: as §1
Mus musculus [25] = test: Toxicity in albino CF1 mouse assessed as sedation at 100 mg/kg, ip measured after 4 hrs by rotorod test; assay type: organism-based; set-up: dose 100 mg/kg, route intraperitoneal; details: in vivo
Mus musculus [26] = test: Anticonvulsant activity in ip dosed albino CF1 mouse assessed as protection against maximal electroshock-induced seizures in half or more animals measured after 0.5 hr; assay type: functional; details: read-out: MED; how it was run: as §2
Mus musculus [27] = test: Anticonvulsant activity against […] psychomotor seizure in ip dosed albino CF1 mouse assessed as time to peak effect by minimal clonic seizure test; assay type: functional
Mus musculus [28] = test: Anticonvulsant activity in albino CF1 mouse assessed as protection against maximal electroshock-induced seizures at 300 mg/kg, ip measured after 4 hrs; assay type: functional, organism-based; set-up: dose 300 mg/kg; how it was run: as §2
Mus musculus [29] = test: Neurotoxicity in ip dosed albino CF1 mouse assessed as minimum motor impairment in half or more animals measured after 0.5 hrs by rotorod test; assay type: toxicity, organism-based; details: in vivo; how it was run: as §2
Cytochrome P450 3A4 [30] = biological target: T1, Cytochrome P450 3A4 (Homo sapiens, UniProt P08684); test: Inhibition of CYP3A4 (unknown origin) using 200 uM testosterone as substrate assessed as formation of 6-beta-OH-testosterone relative to control; assay type: ADME
T1 sequence (P08684 whole entry): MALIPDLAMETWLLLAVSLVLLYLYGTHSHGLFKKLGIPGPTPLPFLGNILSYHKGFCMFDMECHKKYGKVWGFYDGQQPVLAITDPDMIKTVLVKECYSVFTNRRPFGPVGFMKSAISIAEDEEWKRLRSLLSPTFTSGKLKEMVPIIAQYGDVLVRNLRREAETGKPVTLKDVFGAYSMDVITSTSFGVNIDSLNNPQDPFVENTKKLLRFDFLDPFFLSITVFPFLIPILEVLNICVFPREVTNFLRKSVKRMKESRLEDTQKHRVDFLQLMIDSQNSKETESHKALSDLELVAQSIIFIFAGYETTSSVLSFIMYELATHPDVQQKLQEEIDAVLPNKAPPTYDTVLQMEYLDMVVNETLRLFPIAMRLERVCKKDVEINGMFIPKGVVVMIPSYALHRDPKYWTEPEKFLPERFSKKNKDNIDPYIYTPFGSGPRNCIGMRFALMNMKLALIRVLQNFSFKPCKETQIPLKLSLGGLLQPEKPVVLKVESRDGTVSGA

[31] = Neurotoxicity in ip dosed albino CF1 mouse by rotorod test; assay type: toxicity, organism-based; details: in vivo
Rattus norvegicus [32] = test: Anticonvulsant activity in albino rat assessed as protection against pilocarpine-induced status epilepticus at 400 mg/kg, ip measured 0.5 hrs post first stage 3 seizure; assay type: functional, organism-based; set-up: dose 400 mg/kg; how it was run: as §4
Cytochrome P450 3A4 [33] = biological target: T1, Cytochrome P450 3A4; test: Inhibition of CYP3A4 (unknown origin) using 50 uM testosterone as substrate assessed as formation of 6-beta-OH-testosterone relative to control; assay type: ADME
Mus musculus [34] = test: Neurotoxicity in albino CF1 mouse assessed as minimum motor impairment at 300 mg/kg, ip measured after 4 hrs by rotorod test; assay type: toxicity, organism-based; set-up: dose 300 mg/kg, route intraperitoneal; details: in vivo; how it was run: as §2
Mus musculus [35] = test: Protection index, ratio of TD50 for neurotoxicity in ip dosed albino CF1 mouse by rotorod test to ED50 for anticonvulsant activity in ip dosed albino CF1 mouse by 6 Hz psychomotor seizure test; assay type: functional
Rattus norvegicus [36] = test: Anticonvulsant activity in ip dosed albino rat assessed as protection against pilocarpine-induced status epilepticus measured 0.5 hrs post first stage 3 seizure; assay type: functional; how it was run: as §4

Compound | Activity (Rattus norvegicus [4]) | Activity (Mus musculus [5]) | Time (Mus musculus [7]) | Activity (Rattus norvegicus [8]) | Activity (Rattus norvegicus [9]) | Activity (Mus musculus [11]) | Activity (Rattus norvegicus [13]) | Time (Mus musculus [14]) | Activity (Mus musculus [15]) | ED50 (Mus musculus [16]) | minimal effective dose (Mus musculus [17]) | minimal effective dose (Mus musculus [18]) | Activity (Mus musculus [19]) | Activity (Rattus norvegicus [20]) | Activity (Mus musculus [22]) | minimal effective dose (Mus musculus [26]) | further results
O=C1CC(c2ccccc2Cl)C(=O)N1CN1CCOCC1 (racemic) | inactive | 100% | 0.25 h | inactive | 25% | 100% | inactive | 0.25 h | 100% | 31.1 mg/kg | 100 mg/kg | 300 mg/kg | 100% | 25% | 100% | 100 mg/kg | Activity (Mus musculus [1]): 75%; MED (Mus musculus [2]): 300 mg/kg; Activity (Mus musculus [3]): 75%; Activity (Rattus norvegicus [6]): inactive; Activity (Mus musculus [10]): 0%; Activity (Mus musculus [12]): 100%; ED50 (Mus musculus [21]): 55.6 mg/kg; minimal effective dose (Mus musculus [23]): 100 mg/kg; Activity (Mus musculus [24]): 75%; MED (Mus musculus [25]): 300 mg/kg; Time (Mus musculus [27]): 0.5 h
O=C1CC(c2ccccc2)C(=O)N1CN1CCOCC1 (racemic) | inactive | 25% | 0.25 h | inactive | inactive | 0% | inactive | 0.25 h | 0% | 77.2 mg/kg | 300 mg/kg | 300 mg/kg | 75% | inactive | 0% | 100 mg/kg | Activity (Mus musculus [28]): inactive; MED (Mus musculus [29]): 300 mg/kg; inhibition (INH) (Cytochrome P450 3A4 [30]): 19%; TD50 [31]: 293 mg/kg; Activity (Rattus norvegicus [32]): Active; inhibition (INH) (Cytochrome P450 3A4 [33]): 17%; Activity (Mus musculus [34]): Non-toxic; Ratio TD50/ED50 (Mus musculus [35]): 3.79; ED50 (Rattus norvegicus [36]): 342 mg/kg
